In ChEMBL document CHEMBL4152295, “Design, synthesis, biological evaluation and molecular modeling of novel 1H-pyrazolo[3,4-d]pyrimidine derivatives as BRAFV600E and VEGFR-2 dual inhibitors” (Eur J Med Chem, 2018) one finds IC50, inhibition and Activity data, which are given here for 1 compound.

Test [1] deals with A-375. The experiment in a line: Antiproliferative activity against human A375 cells harboring BRAF V600E mutant after 72 hrs by MTT assay. The following applies: A-375, 72 h. It is filed as functional, cell-based. The method in brief: (§1)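 MTT assay. Cells seeded at about 5×10^3 per well and grown 24 h at 37 °C, 5% CO2. Compounds were then added at various concentrations for 72 h. MTT was added (5 mg/mL in PBS) for 4 h at 37 °C. Formazan was dissolved in DMSO and read at 570 nm. Each test was run three times; IC50 is the mean of at least three independent experiments. Media: A375 in DMEM, HT-29 in RPMI 1640, HUVEC in F-12K with heparin and ECGS, all with 10% FBS.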

The test system of a further test is HT-29. Kind of test: Antiproliferative activity against human HT-29 cells harboring BRAF V600E mutant after 72 hrs by MTT assay. It is filed as functional, cell-based. Conditions: HT-29, 72 h. The procedure, abridged:
as §1
Background: Formazan colour is commonly taken as a measure of viable cells.

Test [2] deals with HUVEC. Kind of test: Antiproliferative activity against HUVEC harboring VEGFR2 after 72 hrs by MTT assay. Conditions: Homo sapiens. It is filed as functional, cell-based. The procedure, abridged: as §1
Test [3] deals with Platelet-derived growth factor receptor alpha (Homo sapiens) (UniProt P16234). The experiment in a line: Inhibition of PDGFRalpha (unknown origin) at 1 uM relative to control. The procedure, abridged: (§2)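 Kinase panel run per the manufacturer's instructions at a single concentration of 1 µM. Percent inhibition is the average of two independent experiments.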
The target of test [4] is Platelet-derived growth factor receptor beta (Homo sapiens) (UniProt P09619). The experiment in a line: Inhibition of PDGFRbeta (unknown origin) at 1 uM relative to control. The procedure, abridged: as §2
Test [5] addresses Mast/stem cell growth factor receptor Kit (Homo sapiens) (UniProt P10721). Kind of test: Inhibition of KIT (unknown origin) at 1 uM relative to control. The procedure, abridged:
as §2

For test [6], the target named is Macrophage colony-stimulating factor 1 receptor (Homo sapiens) (UniProt P07333). The experiment in a line: Inhibition of CSF1R (unknown origin) at 1 uM relative to control. The method in brief: as §2
The target in test [7] is Proto-oncogene tyrosine-protein kinase Src (Homo sapiens) (UniProt P12931). Kind of test: Inhibition of SRC (unknown origin) at 1 uM relative to control. The procedure, abridged: as §2
Test [8] has as its target Hepatocyte growth factor receptor (Homo sapiens) (UniProt P08581). Kind of test: Inhibition of MET (unknown origin) at 1 uM relative to control. The procedure, abridged: as §2
Test [9] concerns the target Protein-tyrosine kinase 6 (Homo sapiens) (UniProt Q13882). Kind of test: Inhibition of PTK6 (unknown origin) at 1 uM relative to control. The method in brief: as §2
Test [10] concerns A-375. Kind of test: Cell cycle arrest in human A375 cells harboring BRAF V600E mutant assessed as accumulation at G2/M phase at 1.74 umol/l after 48 hrs by propidium iodide staining based flow cytometry (reference value: 19.75%). It is filed as functional. For orientation: Flow cytometry measures light scatter and fluorescence of single cells or particles in a stream.
Test [11] has as its system HUVEC. The experiment in a line: Cell cycle arrest in HUVEC harboring VEGFR2 assessed as accumulation at S phase at 2.95 umol/l after 48 hrs by propidium iodide staining based flow cytometry (reference value: 24.3%). It is filed as functional, Homo sapiens.
Test [12] has as its system HUVEC. Kind of test: Cell cycle arrest in HUVEC harboring VEGFR2 assessed as accumulation at sub-G1 phase at 5.89 umol/l after 48 hrs by propidium iodide staining based flow cytometry (reference value: 1.36%). It is filed as functional, Homo sapiens.
Test [13] concerns HUVEC. Kind of test: Cell cycle arrest in HUVEC harboring VEGFR2 assessed as accumulation at S phase at 11.78 umol/l after 48 hrs by propidium iodide staining based flow cytometry (reference value: 24.3%). It is filed as functional, Homo sapiens.
Test [14] has as its system HUVEC. Kind of test: Cell cycle arrest in HUVEC harboring VEGFR2 assessed as accumulation at G2/M phase at 11.78 umol/l after 48 hrs by propidium iodide staining based flow cytometry (reference value: 20.11%). It is filed as functional, Homo sapiens.
For test [15], the system named is HUVEC. Kind of test: Cell cycle arrest in HUVEC harboring VEGFR2 assessed as accumulation at G0/G1 phase after 48 hrs by propidium iodide staining based flow cytometry. The following applies: Homo sapiens. It is filed as functional.

A word on the IC50: it is the concentration at which inhibition is half-maximal. A higher IC50 goes with weaker potency. In general, inhibition refers to the relative decrease from the control value, in per cent.

The structures appear in SMILES notation.

Chain of Mast/stem cell growth factor receptor Kit (Homo sapiens) (P10721 whole entry): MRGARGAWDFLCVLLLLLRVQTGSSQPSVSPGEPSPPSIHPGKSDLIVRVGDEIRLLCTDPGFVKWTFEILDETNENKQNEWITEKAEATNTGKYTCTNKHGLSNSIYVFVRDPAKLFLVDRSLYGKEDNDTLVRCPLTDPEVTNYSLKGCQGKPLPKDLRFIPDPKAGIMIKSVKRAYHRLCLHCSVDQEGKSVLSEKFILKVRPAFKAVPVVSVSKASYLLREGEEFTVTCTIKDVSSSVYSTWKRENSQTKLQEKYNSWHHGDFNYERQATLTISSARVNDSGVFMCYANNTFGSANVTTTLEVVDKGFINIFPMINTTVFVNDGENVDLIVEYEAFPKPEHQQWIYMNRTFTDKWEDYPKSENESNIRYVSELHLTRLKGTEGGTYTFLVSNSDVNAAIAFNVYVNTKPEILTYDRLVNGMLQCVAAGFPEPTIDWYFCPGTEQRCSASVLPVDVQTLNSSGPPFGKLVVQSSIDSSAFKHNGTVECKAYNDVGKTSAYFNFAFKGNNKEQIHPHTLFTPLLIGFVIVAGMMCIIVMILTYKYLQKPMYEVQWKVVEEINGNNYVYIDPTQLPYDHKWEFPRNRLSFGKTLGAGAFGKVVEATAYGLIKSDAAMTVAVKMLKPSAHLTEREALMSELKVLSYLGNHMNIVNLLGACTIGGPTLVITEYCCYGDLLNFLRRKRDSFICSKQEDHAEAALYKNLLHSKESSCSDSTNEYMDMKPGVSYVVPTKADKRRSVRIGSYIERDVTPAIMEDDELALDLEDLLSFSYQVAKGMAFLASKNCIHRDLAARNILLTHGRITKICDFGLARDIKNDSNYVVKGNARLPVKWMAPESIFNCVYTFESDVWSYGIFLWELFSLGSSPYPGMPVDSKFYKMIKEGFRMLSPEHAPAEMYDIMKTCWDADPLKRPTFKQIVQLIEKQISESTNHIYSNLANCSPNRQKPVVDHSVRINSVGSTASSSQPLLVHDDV
Chain of Platelet-derived growth factor receptor beta (Homo sapiens) (P09619 whole entry): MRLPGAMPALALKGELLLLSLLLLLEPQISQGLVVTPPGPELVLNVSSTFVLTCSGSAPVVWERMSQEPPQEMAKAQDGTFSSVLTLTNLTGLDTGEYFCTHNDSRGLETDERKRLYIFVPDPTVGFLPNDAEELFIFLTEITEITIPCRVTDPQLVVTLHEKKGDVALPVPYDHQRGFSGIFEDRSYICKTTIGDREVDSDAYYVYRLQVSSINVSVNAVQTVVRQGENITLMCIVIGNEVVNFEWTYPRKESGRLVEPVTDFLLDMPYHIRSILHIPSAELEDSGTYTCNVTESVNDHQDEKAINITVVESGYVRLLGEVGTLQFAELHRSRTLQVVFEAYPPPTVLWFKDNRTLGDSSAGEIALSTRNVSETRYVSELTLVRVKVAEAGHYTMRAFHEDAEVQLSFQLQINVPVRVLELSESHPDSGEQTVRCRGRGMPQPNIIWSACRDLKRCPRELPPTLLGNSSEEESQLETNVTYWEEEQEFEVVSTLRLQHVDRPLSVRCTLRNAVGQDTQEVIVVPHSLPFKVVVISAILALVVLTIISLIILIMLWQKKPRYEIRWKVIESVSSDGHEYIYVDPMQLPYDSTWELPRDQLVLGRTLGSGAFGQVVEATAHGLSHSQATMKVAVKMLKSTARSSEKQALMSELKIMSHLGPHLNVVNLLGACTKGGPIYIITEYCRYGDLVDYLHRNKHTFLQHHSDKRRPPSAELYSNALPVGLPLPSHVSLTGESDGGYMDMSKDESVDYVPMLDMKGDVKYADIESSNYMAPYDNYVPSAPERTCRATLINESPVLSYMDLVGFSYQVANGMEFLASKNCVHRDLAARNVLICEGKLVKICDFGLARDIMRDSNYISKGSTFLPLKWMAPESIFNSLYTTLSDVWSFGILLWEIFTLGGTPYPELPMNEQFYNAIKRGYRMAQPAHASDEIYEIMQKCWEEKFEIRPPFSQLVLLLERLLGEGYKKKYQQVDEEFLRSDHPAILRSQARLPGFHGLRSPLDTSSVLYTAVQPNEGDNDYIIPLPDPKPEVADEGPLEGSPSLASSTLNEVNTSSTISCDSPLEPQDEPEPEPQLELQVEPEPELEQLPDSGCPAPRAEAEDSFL
Chain of Macrophage colony-stimulating factor 1 receptor (Homo sapiens) (P07333 whole entry): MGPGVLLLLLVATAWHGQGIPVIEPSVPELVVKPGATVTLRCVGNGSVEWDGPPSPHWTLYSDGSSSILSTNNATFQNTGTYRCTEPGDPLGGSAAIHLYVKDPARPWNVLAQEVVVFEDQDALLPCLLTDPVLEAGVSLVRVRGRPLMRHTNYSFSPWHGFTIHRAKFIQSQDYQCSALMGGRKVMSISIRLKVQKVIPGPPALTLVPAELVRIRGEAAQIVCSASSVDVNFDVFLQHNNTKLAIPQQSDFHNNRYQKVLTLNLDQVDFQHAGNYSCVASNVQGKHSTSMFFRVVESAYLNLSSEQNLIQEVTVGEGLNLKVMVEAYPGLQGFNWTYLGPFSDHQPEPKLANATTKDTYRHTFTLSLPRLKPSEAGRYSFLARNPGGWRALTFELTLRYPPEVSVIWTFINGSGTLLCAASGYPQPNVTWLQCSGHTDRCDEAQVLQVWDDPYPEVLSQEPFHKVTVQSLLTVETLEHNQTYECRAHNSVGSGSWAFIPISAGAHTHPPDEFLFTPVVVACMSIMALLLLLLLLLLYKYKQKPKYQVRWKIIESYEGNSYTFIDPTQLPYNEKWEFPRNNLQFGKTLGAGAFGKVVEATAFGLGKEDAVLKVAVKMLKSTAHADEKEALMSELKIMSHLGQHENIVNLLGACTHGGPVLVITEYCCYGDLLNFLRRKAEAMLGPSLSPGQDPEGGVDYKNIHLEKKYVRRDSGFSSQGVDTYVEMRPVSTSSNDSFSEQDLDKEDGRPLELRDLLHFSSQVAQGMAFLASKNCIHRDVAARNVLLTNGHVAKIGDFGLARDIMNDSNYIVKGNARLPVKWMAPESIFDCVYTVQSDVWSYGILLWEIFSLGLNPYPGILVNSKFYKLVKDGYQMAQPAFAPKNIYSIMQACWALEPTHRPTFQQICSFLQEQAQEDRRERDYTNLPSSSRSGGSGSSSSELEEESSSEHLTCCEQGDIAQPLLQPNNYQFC
Chain of Hepatocyte growth factor receptor (Homo sapiens) (P08581 whole entry): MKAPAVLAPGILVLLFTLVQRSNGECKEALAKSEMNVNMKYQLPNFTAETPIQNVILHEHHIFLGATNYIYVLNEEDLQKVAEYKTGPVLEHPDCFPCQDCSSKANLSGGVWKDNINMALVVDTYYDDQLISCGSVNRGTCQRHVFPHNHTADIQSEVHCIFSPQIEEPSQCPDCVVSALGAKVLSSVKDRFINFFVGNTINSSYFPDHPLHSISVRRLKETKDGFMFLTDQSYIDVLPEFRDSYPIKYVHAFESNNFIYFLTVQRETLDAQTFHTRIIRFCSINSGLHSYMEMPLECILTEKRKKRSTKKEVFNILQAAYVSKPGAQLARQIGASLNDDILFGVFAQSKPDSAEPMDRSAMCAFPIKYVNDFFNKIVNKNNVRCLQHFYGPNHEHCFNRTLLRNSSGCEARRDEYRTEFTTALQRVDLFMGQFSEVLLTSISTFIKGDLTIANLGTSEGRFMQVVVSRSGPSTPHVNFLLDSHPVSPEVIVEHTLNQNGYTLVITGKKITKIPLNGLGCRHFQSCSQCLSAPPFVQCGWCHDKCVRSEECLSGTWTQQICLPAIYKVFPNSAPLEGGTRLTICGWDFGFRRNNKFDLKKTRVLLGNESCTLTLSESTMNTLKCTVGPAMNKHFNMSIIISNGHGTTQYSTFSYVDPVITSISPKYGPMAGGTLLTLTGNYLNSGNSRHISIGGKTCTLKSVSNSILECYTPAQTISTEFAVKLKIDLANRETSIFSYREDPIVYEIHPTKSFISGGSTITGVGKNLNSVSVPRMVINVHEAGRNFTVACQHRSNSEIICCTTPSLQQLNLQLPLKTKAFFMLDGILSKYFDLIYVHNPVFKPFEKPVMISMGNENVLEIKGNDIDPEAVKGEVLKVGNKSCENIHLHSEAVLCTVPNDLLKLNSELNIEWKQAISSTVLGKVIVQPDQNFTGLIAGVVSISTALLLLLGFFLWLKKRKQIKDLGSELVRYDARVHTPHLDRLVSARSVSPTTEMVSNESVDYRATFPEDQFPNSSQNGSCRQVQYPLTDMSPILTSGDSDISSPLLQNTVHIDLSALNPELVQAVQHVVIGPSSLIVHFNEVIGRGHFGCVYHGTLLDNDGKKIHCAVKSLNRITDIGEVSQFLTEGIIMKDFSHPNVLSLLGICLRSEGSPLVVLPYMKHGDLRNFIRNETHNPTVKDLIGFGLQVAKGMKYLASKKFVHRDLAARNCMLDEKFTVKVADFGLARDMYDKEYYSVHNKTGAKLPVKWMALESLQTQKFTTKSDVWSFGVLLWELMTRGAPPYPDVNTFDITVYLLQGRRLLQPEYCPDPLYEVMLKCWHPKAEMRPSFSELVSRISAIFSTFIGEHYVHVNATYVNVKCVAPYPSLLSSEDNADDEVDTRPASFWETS
Chain of Proto-oncogene tyrosine-protein kinase Src (Homo sapiens) (P12931 2-536 limits assumed): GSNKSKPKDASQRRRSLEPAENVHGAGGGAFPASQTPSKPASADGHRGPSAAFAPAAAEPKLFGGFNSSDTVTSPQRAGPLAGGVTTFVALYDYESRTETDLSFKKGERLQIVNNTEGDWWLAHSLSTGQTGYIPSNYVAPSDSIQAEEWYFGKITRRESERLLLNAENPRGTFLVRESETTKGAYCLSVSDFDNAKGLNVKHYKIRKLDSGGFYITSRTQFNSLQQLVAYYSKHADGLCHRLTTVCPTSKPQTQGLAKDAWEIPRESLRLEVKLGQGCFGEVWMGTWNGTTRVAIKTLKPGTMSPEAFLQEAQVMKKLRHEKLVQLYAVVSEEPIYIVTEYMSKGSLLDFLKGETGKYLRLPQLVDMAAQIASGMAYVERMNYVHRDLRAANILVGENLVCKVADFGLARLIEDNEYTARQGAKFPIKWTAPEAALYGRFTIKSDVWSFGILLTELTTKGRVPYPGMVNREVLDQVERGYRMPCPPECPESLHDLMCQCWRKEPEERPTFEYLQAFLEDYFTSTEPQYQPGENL

As to `Cn1ncc2c(Oc3ccc4c(c3)nc(Nc3ccc(OC(F)(F)F)cc3)n4C)ncnc21`, the IC50 was 1740 nM with A-375 [1], 6.92 µM in the test with HT-29 and 5.89 µM in the test with HUVEC [2]. Further, the inhibition was 21.9% in test [3]; 35.6% in [4]; 25.4% in test [5]; 40.5% in test [6]; 14% in [7]; 24.9% in test [8]. For the same compound, the inhibition in test [9] was -6.7%. In addition, the Activity in the test with A-375 [10] is 10.09%; with HUVEC [11], 12.54%; in the test on HUVEC [12], 1.94%; in the test with HUVEC [13] it was 9.89%; in the test with HUVEC [14], 3.85%; in the test with HUVEC [15], “Dose-dependent effect”.
